ChEMBL document CHEMBL2380221, “Discovery of novel STAT3 small molecule inhibitors via in silico site-directed fragment-based drug design” (J Med Chem, 2013)
Values belong to the compound of their own block, whether it stands above or below them. The source made the active and inactive calls. The calls are words filed in the database; no cut-off is given here.

How the values were obtained:
[1] = system: U2OS; experiment: Cytotoxicity against human U2OS cells assessed as cell viability by MTT assay; type: functional, cell-based
Procedure, shortened: (§1)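 RD2, RH30 and U2OS sarcoma cells were seeded at 3000 cells/well and incubated 24 h at 37 °C. Compounds were then added in triplicate at 0.1–10 or 0.1–20 μM in the presence of 10% FBS, from 20 mM DMSO stocks. IC50 was obtained by curve fitting.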

[2] = Cytotoxicity against human Rh30 cells assessed as cell viability by MTT assay; type: functional, cell-based; conditions: SJRH30; procedure, shortened: as §1
[3] = target: Signal transducer and activator of transcription 3 (Homo sapiens) (UniProt P40763); experiment: Inhibition of IL6-induced STAT3 Y705 phosphorylation in human MCF7 cells at 0.5 to 2.5 uM incubated for 5 hrs prior to IL6 induction measured after 30 mins by Western blot analysis; type: cell-based
Chain of Signal transducer and activator of transcription 3 (Homo sapiens) (P40763 whole entry): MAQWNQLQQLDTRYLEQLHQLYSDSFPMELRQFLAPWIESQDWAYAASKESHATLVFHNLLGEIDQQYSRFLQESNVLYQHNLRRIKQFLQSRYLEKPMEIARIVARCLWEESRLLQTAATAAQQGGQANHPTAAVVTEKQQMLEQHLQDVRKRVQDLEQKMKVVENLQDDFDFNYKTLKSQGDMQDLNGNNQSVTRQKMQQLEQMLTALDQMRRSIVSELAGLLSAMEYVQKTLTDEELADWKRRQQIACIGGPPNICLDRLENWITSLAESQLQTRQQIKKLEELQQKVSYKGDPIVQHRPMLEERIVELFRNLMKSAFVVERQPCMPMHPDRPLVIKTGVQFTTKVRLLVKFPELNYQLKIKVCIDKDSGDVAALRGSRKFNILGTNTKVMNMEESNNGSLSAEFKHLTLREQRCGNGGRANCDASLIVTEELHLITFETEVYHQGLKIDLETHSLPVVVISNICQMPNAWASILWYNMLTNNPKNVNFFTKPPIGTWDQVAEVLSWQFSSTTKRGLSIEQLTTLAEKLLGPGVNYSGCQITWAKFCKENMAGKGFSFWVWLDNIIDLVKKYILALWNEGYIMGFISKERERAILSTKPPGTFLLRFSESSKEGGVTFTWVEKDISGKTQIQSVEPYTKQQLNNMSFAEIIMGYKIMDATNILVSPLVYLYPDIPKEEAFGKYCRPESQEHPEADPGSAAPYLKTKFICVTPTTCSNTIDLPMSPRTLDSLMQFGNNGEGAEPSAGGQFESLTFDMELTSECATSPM
Procedure, shortened: (§2)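 MCF-7 cells, which lack persistent P-STAT3, were allowed to adhere overnight and then serum-starved overnight. They were left untreated or pretreated with compound or DMSO for 5 h, then stimulated with IL-6 at 25 ng/mL. Cells were harvested 30 min later and probed for P-STAT3 (Tyr705) and STAT3 by Western blot using RIPA lysates and ECL.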

[4] = target: Signal transducer and activator of transcription 3 (Homo sapiens) (UniProt P40763); experiment: Inhibition of constitutive STAT3 Y705 phosphorylation in human Rh30 cells after 16 hrs by Western blot analysis; type: cell-based
Procedure, shortened: (§3)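 RH30 cells at 60–80% confluence in 10% FBS were treated with compound or DMSO for 16 h. Whole-cell extracts were made in cold RIPA buffer with protease and phosphatase inhibitor cocktails. Extracts were run on SDS-PAGE and transferred to PVDF. Blots were probed for P-STAT3 (Tyr705) and total STAT3 with primary antibody 1:1,000 and HRP secondary 1:10000, then detected by ECL.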

[5] = Cytotoxicity against human RD2 cells assessed as cell viability by MTT assay; type: functional, cell-based; procedure, shortened: as §1
[6] = system: SJRH30; experiment: Effect on total STAT3 expression in human Rh30 cells at 0.5 to 2.5 uM after 16 hrs by Western blot analysis; type: functional, cell-based; procedure, shortened: as §3
[7] = target: Signal transducer and activator of transcription 3 (Homo sapiens) (UniProt P40763); experiment: Inhibition of constitutive STAT3 Y705 phosphorylation in human EW8 cells after 8 hrs by Western blot analysis; type: cell-based
Procedure, shortened: (§4)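 EW8 Ewing's sarcoma cells were treated with 0.5–1 μM compound or DMSO for 8 h, in 10% FBS at 60–80% confluence. Whole-cell RIPA lysates were analyzed by SDS-PAGE and PVDF Western blot, with primary antibody 1:1,000, HRP secondary 1:10000 and ECL detection. Blots were probed for P-STAT3, total STAT3, phosphorylated ERK1/2 and cleaved caspase 3.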

[8] = system: EW8; experiment: Effect on total STAT3 expression in human EW8 cells at 0.5 to 1 uM after 8 hrs by Western blot analysis; type: functional, cell-based; procedure, shortened: as §4
[9] = system: SJRH30; experiment: Effect on total STAT3 expression in human Rh30 cells at 0.25 to 1 uM after 16 hrs by Western blot analysis; type: functional, cell-based; procedure, shortened: as §3
[10] = target: Signal transducer and activator of transcription 3 (Homo sapiens) (UniProt P40763); experiment: Inhibition of IL6-induced STAT3 Y705 phosphorylation in human MCF7 cells at 0.25 to 1 uM incubated for 5 hrs prior to IL6 induction measured after 30 mins by Western blot analysis; type: cell-based; procedure, shortened: as §2
[11] = target: Signal transducer and activator of transcription 3 (Homo sapiens) (UniProt P40763); experiment: Inhibition of IL6-induced STAT3 Y705 phosphorylation in human DAOY cells at 1 to 5 uM incubated for 2 hrs prior to IL6 induction measured after 30 mins by Western blot analysis; type: cell-based
Procedure, shortened: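 DAOY medulloblastoma cells were allowed to adhere, then serum-starved overnight. They were left untreated or pretreated with 1–5 μM compound or DMSO for 2 h, then stimulated with IL-6. Cells were harvested 30 min after stimulation. P-STAT3 (Tyr705) and STAT3 were detected by Western blot from RIPA lysates, with ECL detection.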

[12] = system: MDA-MB-231; experiment: Antitumor activity against human MDA-MB-231 cells xenografted in Harlan athymic nude mouse assessed as tumor growth inhibition at 5 mg/kg, ip measured for 21 days; type: functional, organism-based; design: dose 5 mg/kg
Procedure, shortened: (§5)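 Female athymic nude mice, 6 weeks old, received 5 × 10^6 MDA-MB-231 cells subcutaneously in the flank. After tumors developed, they were split into two groups of eight tumors each: DMSO vehicle control, or 5 mg/kg IP. The drug was formulated in Cremaphor, DMSO and 5% dextrose. Tumor L and W were measured by caliper every other day. Volume = 0.5236 × L × W2. Treatment lasted 21 days.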

[13] = system: MDA-MB-231; experiment: Antitumor activity against human MDA-MB-231 cells xenografted in Harlan athymic nude mouse assessed as decrease in tumor size at 5 mg/kg, ip measured for 21 days; type: functional, organism-based; design: dose 5 mg/kg; procedure, shortened: as §5
[14] = target: T1, Signal transducer and activator of transcription 1-alpha/beta (Homo sapiens) (UniProt P42224); experiment: Inhibition of IFN-gamma-induced STAT1 Y701 phosphorylation in human DAOY cells at 1 to 5 uM incubated for 2 hrs prior to IFN-gamma induction measured after 30 mins by Western blot analysis; type: cell-based
T1 sequence (whole entry): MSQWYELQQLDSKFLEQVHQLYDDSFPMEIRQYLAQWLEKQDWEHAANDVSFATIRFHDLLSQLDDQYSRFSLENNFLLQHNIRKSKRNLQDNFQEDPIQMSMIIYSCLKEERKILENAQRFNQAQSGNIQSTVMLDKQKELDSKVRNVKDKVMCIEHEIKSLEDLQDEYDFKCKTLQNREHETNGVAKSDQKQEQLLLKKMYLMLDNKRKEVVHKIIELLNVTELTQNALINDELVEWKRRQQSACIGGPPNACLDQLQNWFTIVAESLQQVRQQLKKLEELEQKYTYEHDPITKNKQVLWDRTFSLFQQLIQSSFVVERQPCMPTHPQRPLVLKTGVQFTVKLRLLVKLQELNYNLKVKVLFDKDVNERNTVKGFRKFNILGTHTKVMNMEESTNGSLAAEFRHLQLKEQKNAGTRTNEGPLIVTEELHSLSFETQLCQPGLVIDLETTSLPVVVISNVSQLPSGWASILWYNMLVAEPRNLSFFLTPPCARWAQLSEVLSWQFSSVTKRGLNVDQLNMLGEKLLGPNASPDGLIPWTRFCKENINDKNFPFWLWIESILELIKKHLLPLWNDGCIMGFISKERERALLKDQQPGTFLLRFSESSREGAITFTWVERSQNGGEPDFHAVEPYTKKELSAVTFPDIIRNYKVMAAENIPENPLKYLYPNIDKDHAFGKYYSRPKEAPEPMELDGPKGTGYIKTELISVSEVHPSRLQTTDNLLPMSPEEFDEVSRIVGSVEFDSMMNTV
Procedure, shortened: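 DAOY cells were serum-starved overnight and left untreated or treated with 1–5 μM compound or DMSO for 2 h. They were then stimulated with IFN-γ at 50 ng/mL and harvested 30 min later. STAT1 phosphorylation was analyzed by Western blot from RIPA lysates, with ECL detection.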

[15] = target: Mitogen-activated protein kinase; ERK1/ERK2 (Homo sapiens) (UniProt P27361+P28482); experiment: Inhibition of ERK1/2 phosphorylation in human EW8 cells at 0.5 to 1 uM after 8 hrs by Western blot analysis; type: cell-based; procedure, shortened: as §4
Chain of Mitogen-activated protein kinase; ERK1/ERK2 (Homo sapiens) (P27361 whole entry, looked up): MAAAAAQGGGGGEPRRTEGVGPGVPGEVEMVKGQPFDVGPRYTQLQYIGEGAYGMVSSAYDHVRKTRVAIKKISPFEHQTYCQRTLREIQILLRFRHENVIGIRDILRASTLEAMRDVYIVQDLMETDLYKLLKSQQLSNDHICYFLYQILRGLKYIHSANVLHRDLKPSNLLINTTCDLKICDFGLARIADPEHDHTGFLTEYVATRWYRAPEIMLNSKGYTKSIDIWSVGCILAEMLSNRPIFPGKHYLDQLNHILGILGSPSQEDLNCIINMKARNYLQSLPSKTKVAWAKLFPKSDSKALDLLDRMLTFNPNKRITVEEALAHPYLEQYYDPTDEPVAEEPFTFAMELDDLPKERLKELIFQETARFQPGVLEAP
Chain of Mitogen-activated protein kinase; ERK1/ERK2 (Homo sapiens) (P28482 whole entry, looked up): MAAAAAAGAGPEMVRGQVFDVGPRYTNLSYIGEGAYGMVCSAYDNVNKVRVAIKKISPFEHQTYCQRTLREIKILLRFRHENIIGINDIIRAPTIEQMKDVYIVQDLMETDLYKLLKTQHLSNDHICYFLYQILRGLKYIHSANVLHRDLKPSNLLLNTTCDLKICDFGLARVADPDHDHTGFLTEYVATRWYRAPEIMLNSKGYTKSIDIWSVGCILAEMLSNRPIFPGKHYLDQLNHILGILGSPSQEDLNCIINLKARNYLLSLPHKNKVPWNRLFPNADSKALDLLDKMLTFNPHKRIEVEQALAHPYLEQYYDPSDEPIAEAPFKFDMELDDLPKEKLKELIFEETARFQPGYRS

[16] = target: Signal transducer and activator of transcription 3 (Homo sapiens) (UniProt P40763); experiment: Inhibition of constitutive STAT3 Y705 phosphorylation in human EW8 cells assessed as appearance of cleaved caspase 3 at 0.5 to 1 uM after 8 hrs by Western blot analysis; type: cell-based; procedure, shortened: as §4
[17] = Cytotoxicity against human U373 cells assessed as cell viability after 72 hrs by MTT assay; type: functional, cell-based, U-373MG ATCC; conditions: U373 MG
[18] = Cytotoxicity against human U87 cells assessed as cell viability after 72 hrs by MTT assay; type: functional, cell-based, U-87MG ATCC; conditions: U-87 MG
[19] = system: PANC-1; experiment: Cytotoxicity against human PANC1 cells assessed as cell viability after 72 hrs by MTT assay; type: functional, cell-based; conditions: PANC-1, 72 h
[20] = system: SK-BR-3; experiment: Cytotoxicity against human SKBR3 cells assessed as cell viability after 72 hrs by MTT assay; type: functional, cell-based; conditions: SK-BR-3, 72 h
[21] = system: MDA-MB-231; experiment: Cytotoxicity against human MDA-MB-231 cells assessed as cell viability after 72 hrs by MTT assay; type: functional, cell-based; conditions: MDA-MB-231, 72 h

- inhibition [3]: Active
- inhibition [4]: Dose-dependent effect
Compound: O=C1C(Nc2ccc([N+](=O)[O-])cc2Cl)=CC2=NS(=O)(=O)c3cccc1c32
- IC50 [1]: 1390 nM
- IC50 [2]: 1140 nM
- IC50 [5]: 2560 nM
- Activity [6]: inactive

Compound: O=C1C(Nc2ccccc2)=CC2=NS(=O)(=O)c3cccc1c32
- IC50 [1]: 5000 nM

- inhibition [7]: Dose-dependent effect
- inhibition [10]: Active
- inhibition [11]: Active
- inhibition [14]: inactive
- inhibition [15]: inactive
- inhibition [4]: Dose-dependent effect
- inhibition [16]: Active
Compound: NS(=O)(=O)c1cccc2c1C(=O)C=C(Nc1cccnc1)C2=O
- IC50 [1]: 500 nM
- Activity [8]: inactive
- Activity [9]: inactive
- TGI [12]: Active
- Activity [13]: Active
- IC50 [2]: 550 nM
- IC50 [5]: 1390 nM

Compound: NS(=O)(=O)c1cccc2c1C(=O)c1cccc(O)c1C2=O
- IC50 [17]: 160 nM
- IC50 [18]: 160 nM
- IC50 [19]: 160 nM
- IC50 [20]: 160 nM
- IC50 [21]: 160 nM

Compound: O=C1C(Nc2ccc3ccccc3c2)=CC2=NS(=O)(=O)c3cccc1c32
- IC50 [1]: 2500 nM

Compound: NS(=O)(=O)c1cccc2c1C(=O)C=C(Nc1ccccc1)C2=O
- IC50 [1]: > 5000 nM
